Results from ChEMBL document CHEMBL5058577, “EUbOPEN Chemogenomics Library 2 (Multiplex)” (2022).

Test system: Fibroblast
Assay: Multiplex assay against human fibroblast
Type: toxicity, cell-based
Summary of the method: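 Live cells were stained at seeding with Hoechst33342, BioTracker Green Microtubule Cytoskeleton Dye, MitoTracker Red and Annexin V Alexa Fluor 680, then imaged on a CQ1 microscope at 37°C and 5% CO2 after compound addition. CellPathfinder machine-learning gating split cells into Hoechst high-intensity objects or normal cells. Normal cells were split into healthy, pyknosed or fragmented nuclei, and pyknosed cells into mitotic or apoptotic. Tubulin, mitochondrial-mass and membrane-permeability phenotypes are per cents of healthy-nucleus cells.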

[1] = 12 h, 1 µM, compound concentration 1 uM, replicate 1
[2] = 12 h, 1 µM, compound concentration 1 uM, replicate 2
[3] = 12 h, 10 µM, compound concentration 10 uM, replicate 1
[4] = 12 h, 10 µM, compound concentration 10 uM, replicate 2
[5] = 24 h, 1 µM, compound concentration 1 uM, replicate 1
[6] = 24 h, 1 µM, compound concentration 1 uM, replicate 2
[7] = 24 h, 10 µM, compound concentration 10 uM, replicate 1
[8] = 24 h, 10 µM, compound concentration 10 uM, replicate 2
[9] = 48 h, 1 µM, compound concentration 1 uM, replicate 1
[10] = 48 h, 1 µM, compound concentration 1 uM, replicate 2
[11] = 48 h, 10 µM, compound concentration 10 uM, replicate 1
[12] = 48 h, 10 µM, compound concentration 10 uM, replicate 2

CCNC1(C(N)=O)CCN(c2ncnc3c2nc(-c2ccccc2Cl)n3-c2ccc(Cl)cc2)CC1 [OTENABANT]
Population Apoptotic (%) [1]: 26%
Population Fragmented Nuclei (%) [1]: 19%
Population Healthy Nuclei (%) [1]: 63%
Population Hoechst High Intensity Objects (%) [1]: 6%
Population Membrane Permeable-Phenotype (%) [1]: 1%
Population Mitochondria Different-Phenotype (%) [1]: 7%
Population Mitotic Cells (%) [1]: 73%
Population Normal (%) [1]: 93%
Population Pyknosed Nuclei (%) [1]: 17%
Population Tubulin-Different-Phenotype (%) [1]: 44%
Total Cell Count [1]: 161
Population Apoptotic (%) [2]: 37%
Population Fragmented Nuclei (%) [2]: 25%
Population Healthy Nuclei (%) [2]: 48%
Population Hoechst High Intensity Objects (%) [2]: 2%
Population Membrane Permeable-Phenotype (%) [2]: 6%
Population Mitochondria Different-Phenotype (%) [2]: 10%
Population Mitotic Cells (%) [2]: 62%
Population Normal (%) [2]: 97%
Population Pyknosed Nuclei (%) [2]: 26%
Population Tubulin-Different-Phenotype (%) [2]: 50%
Total Cell Count [2]: 156
Population Apoptotic (%) [3]: 57%
Population Fragmented Nuclei (%) [3]: 22%
Population Healthy Nuclei (%) [3]: 64%
Population Hoechst High Intensity Objects (%) [3]: 4%
Population Membrane Permeable-Phenotype (%) [3]: 0%
Population Mitochondria Different-Phenotype (%) [3]: 16%
Population Mitotic Cells (%) [3]: 42%
Population Normal (%) [3]: 95%
Population Pyknosed Nuclei (%) [3]: 12%
Population Tubulin-Different-Phenotype (%) [3]: 90%
Total Cell Count [3]: 170
Population Apoptotic (%) [4]: 40%
Population Fragmented Nuclei (%) [4]: 30%
Population Healthy Nuclei (%) [4]: 48%
Population Hoechst High Intensity Objects (%) [4]: 3%
Population Membrane Permeable-Phenotype (%) [4]: 12%
Population Mitochondria Different-Phenotype (%) [4]: 18%
Population Mitotic Cells (%) [4]: 59%
Population Normal (%) [4]: 96%
Population Pyknosed Nuclei (%) [4]: 21%
Population Tubulin-Different-Phenotype (%) [4]: 87%
Total Cell Count [4]: 216
Population Apoptotic (%) [5]: 26%
Population Fragmented Nuclei (%) [5]: 17%
Population Healthy Nuclei (%) [5]: 66%
Population Hoechst High Intensity Objects (%) [5]: 4%
Population Membrane Permeable-Phenotype (%) [5]: 0%
Population Mitochondria Different-Phenotype (%) [5]: 8%
Population Mitotic Cells (%) [5]: 73%
Population Normal (%) [5]: 95%
Population Pyknosed Nuclei (%) [5]: 15%
Population Tubulin-Different-Phenotype (%) [5]: 44%
Total Cell Count [5]: 154
Population Apoptotic (%) [6]: 34%
Population Fragmented Nuclei (%) [6]: 27%
Population Healthy Nuclei (%) [6]: 43%
Population Hoechst High Intensity Objects (%) [6]: 5%
Population Membrane Permeable-Phenotype (%) [6]: 9%
Population Mitochondria Different-Phenotype (%) [6]: 14%
Population Mitotic Cells (%) [6]: 65%
Population Normal (%) [6]: 94%
Population Pyknosed Nuclei (%) [6]: 29%
Population Tubulin-Different-Phenotype (%) [6]: 57%
Total Cell Count [6]: 155
Population Apoptotic (%) [7]: 54%
Population Fragmented Nuclei (%) [7]: 22%
Population Healthy Nuclei (%) [7]: 64%
Population Hoechst High Intensity Objects (%) [7]: 2%
Population Membrane Permeable-Phenotype (%) [7]: 0%
Population Mitochondria Different-Phenotype (%) [7]: 37%
Population Mitotic Cells (%) [7]: 45%
Population Normal (%) [7]: 97%
Population Pyknosed Nuclei (%) [7]: 12%
Population Tubulin-Different-Phenotype (%) [7]: 96%
Total Cell Count [7]: 174
Population Fragmented Nuclei (%) [8]: 37%
Population Healthy Nuclei (%) [8]: 48%
Population Hoechst High Intensity Objects (%) [8]: 5%
Population Membrane Permeable-Phenotype (%) [8]: 7%
Population Mitochondria Different-Phenotype (%) [8]: 30%
Population Normal (%) [8]: 94%
Population Pyknosed Nuclei (%) [8]: 13%
Population Tubulin-Different-Phenotype (%) [8]: 88%
Total Cell Count [8]: 235
Population Apoptotic (%) [9]: 68%
Population Fragmented Nuclei (%) [9]: 18%
Population Healthy Nuclei (%) [9]: 69%
Population Hoechst High Intensity Objects (%) [9]: 8%
Population Membrane Permeable-Phenotype (%) [9]: 0%
Population Mitochondria Different-Phenotype (%) [9]: 3%
Population Mitotic Cells (%) [9]: 31%
Population Normal (%) [9]: 91%
Population Pyknosed Nuclei (%) [9]: 12%
Population Tubulin-Different-Phenotype (%) [9]: 41%
Total Cell Count [9]: 167
Population Apoptotic (%) [10]: 59%
Population Fragmented Nuclei (%) [10]: 33%
Population Healthy Nuclei (%) [10]: 42%
Population Hoechst High Intensity Objects (%) [10]: 5%
Population Membrane Permeable-Phenotype (%) [10]: 13%
Population Mitochondria Different-Phenotype (%) [10]: 18%
Population Mitotic Cells (%) [10]: 40%
Population Normal (%) [10]: 94%
Population Pyknosed Nuclei (%) [10]: 23%
Population Tubulin-Different-Phenotype (%) [10]: 72%
Total Cell Count [10]: 143
Population Apoptotic (%) [11]: 78%
Population Fragmented Nuclei (%) [11]: 30%
Population Healthy Nuclei (%) [11]: 61%
Population Hoechst High Intensity Objects (%) [11]: 8%
Population Membrane Permeable-Phenotype (%) [11]: 0%
Population Mitochondria Different-Phenotype (%) [11]: 49%
Population Mitotic Cells (%) [11]: 21%
Population Normal (%) [11]: 91%
Population Pyknosed Nuclei (%) [11]: 8%
Population Tubulin-Different-Phenotype (%) [11]: 92%
Total Cell Count [11]: 187
Population Apoptotic (%) [12]: 61%
Population Fragmented Nuclei (%) [12]: 46%
Population Healthy Nuclei (%) [12]: 47%
Population Hoechst High Intensity Objects (%) [12]: 2%
Population Membrane Permeable-Phenotype (%) [12]: 7%
Population Mitochondria Different-Phenotype (%) [12]: 26%
Population Mitotic Cells (%) [12]: 38%
Population Normal (%) [12]: 97%
Population Pyknosed Nuclei (%) [12]: 6%
Population Tubulin-Different-Phenotype (%) [12]: 89%
Total Cell Count [12]: 299
